pIC50: −log10 of the molar value. Structures can show the parent of a compound that is named as a salt.
Tests used:
[1] = Cytotoxicity against human HL60 cells after 48 hrs by MTT assay; format: functional, cell-based; conditions: HL-60, 48 h
Summary of the method: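 HL-60 human leukemia cells; viability read by MTT reduction, with adriamycin as positive control.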

[2] = Cytotoxicity against human A549 cells after 48 hrs by SRB assay; format: functional, cell-based; conditions: A549, 48 h
Summary of the method: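 A549 human lung adenocarcinoma cells; cytotoxicity read by sulforhodamine B (SRB) staining, with adriamycin as positive control.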

Compound: C=C(C)[C@H]1O[C@H]2CC[C@@]3(C)[C@@](O)(CC[C@H]4[C@@H]5OC(C)(C)[C@H]6C[C@@H]7C(=C)Cc8c(Cl)cc9[nH]c(c5c9c8[C@@]76O)[C@@]43C)[C@]23O[C@@H]3[C@H]1O
- pIC50 [1]: 5.15
- pIC50 [2]: 5.08

Compound: C=C(C)[C@H]1O[C@H]2CC[C@@]3(C)[C@@](O)(CC[C@H]4[C@@H]5OC(C)(C)[C@H]6C[C@@H]7C(=C)Cc8ccc9[nH]c(c5c9c8[C@@]76O)[C@@]43C)[C@]23O[C@@H]3[C@H]1O
- pIC50 [1]: < 5.00
- pIC50 [2]: < 5.00

Compound: C=C(C)[C@H]1O[C@H]2CC[C@@]3(C)[C@@](O)(CC[C@H]4Cc5c([nH]c6ccccc56)[C@@]43C)[C@]23O[C@@H]3[C@H]1O
- pIC50 [1]: < 5.00
- pIC50 [2]: < 5.00

Compound: C=C1Cc2ccc3[nH]c4c5c3c2[C@H]2[C@@H]1C[C@@H]2C(C)(C)O[C@H]5[C@@H]1CC[C@@]2(O)C3=C[C@@H](O)[C@@H](C(=C)C)O[C@H]3CC[C@]2(C)[C@@]41C
- pIC50 [1]: < 5.00
- pIC50 [2]: < 5.00

Compound: C=C(C)[C@H]1O[C@H]2CC[C@@]3(C)[C@@](O)(CC[C@]4(OC)O[C@@H]5OC(C)(C)[C@H]6C[C@@H]7C(=C)Cc8c(Cl)cc9[nH]c(c5c9c8[C@@]76O)[C@@]43C)[C@]23O[C@@H]3[C@H]1O
- pIC50 [1]: 5.30
- pIC50 [2]: 5.20

Compound: CC(C)(O)[C@H]1O[C@H]2CC[C@@]3(C)[C@@H](CC[C@H]4Cc5c([nH]c6ccccc56)[C@@]43C)C2=C[C@H]1O
- pIC50 [1]: 5.59
- pIC50 [2]: 5.34

Compound: C=C1Cc2ccc3[nH]c4c(c3c2[C@H]2[C@@H]1C[C@@H]2C(C)(C)O)[C@@H](OC)[C@@H]1CC[C@@]2(O)[C@@]35O[C@@H]3[C@@H](O)[C@@H](C(=C)C)O[C@H]5CC[C@]2(C)[C@@]41C
- pIC50 [1]: < 5.00
- pIC50 [2]: 5.04

Compound: C=C1Cc2ccc3[nH]c4c(c3c2[C@H]2[C@@H]1C[C@@H]2C(C)(C)O)C[C@@H]1CC[C@@]2(O)C3=C[C@@H](O)[C@@H](C(=C)C)O[C@H]3CC[C@]2(C)[C@@]41C
- pIC50 [1]: < 5.00
- pIC50 [2]: < 5.00

Compound: C=C(C)[C@H]1O[C@H]2CC[C@@]3(C)[C@@](O)(CC[C@]4(OC)O[C@@H]5OC(C)(C)[C@H]6C[C@@H]7C(=C)Cc8ccc9[nH]c(c5c9c8[C@@]76O)[C@@]43C)[C@]23O[C@@H]3[C@H]1O
- pIC50 [1]: < 5.00
- pIC50 [2]: < 5.00

Compound: C=C(C)[C@H]1O[C@H]2CC[C@@]3(C)[C@@](O)(CC[C@]4(O)O[C@@H]5OC(C)(C)[C@H]6C[C@@H]7C(=C)Cc8c(Cl)cc9[nH]c(c5c9c8[C@@]76O)[C@]34C)[C@]23O[C@@H]3[C@H]1O
- pIC50 [1]: 5.02
- pIC50 [2]: 4.94

Compound: C=C(C)[C@H]1O[C@H]2CC[C@@]3(C)[C@@](O)(CC[C@H]4Cc5c([nH]c6ccccc56)[C@@]43C)C2=C[C@H]1O
- pIC50 [1]: < 5.00
- pIC50 [2]: < 5.00

Compound: C=C(C)[C@@H]1CC=C2[C@H](CC[C@@]3(C)[C@@]2(O)CC[C@H]2Cc4c([nH]c5ccc6c(c45)[C@@H]4[C@@H](C(C)(C)O)C[C@@H]4C6(C)C)[C@@]23C)O1
- pIC50 [1]: < 5.00
- pIC50 [2]: < 5.00

Compound: CC(=O)OC(C)(C)[C@H]1O[C@H]2CC[C@@]3(C)[C@@H](CC[C@H]4Cc5c([nH]c6ccccc56)[C@@]43C)C2=CC1=O
- pIC50 [1]: < 5.00
- pIC50 [2]: < 5.00

Compound: C=C(C)[C@H]1C[C@H](C(C)(C)O)[C@H]1c1cccc2c1C(=O)C[C@@H]1CC[C@@]3(O)C4=C[C@@H](O)[C@@H](C(=C)C)O[C@H]4CC[C@]3(C)[C@@]1(C)C(=O)N2
- pIC50 [1]: < 5.00
- pIC50 [2]: < 5.00

Compound: COc1cccc2c1C(=O)c1c(O)c3c(c(O)c1C2=O)C[C@@](O)(C(=O)CO)C[C@@H]3O[C@H]1C[C@H](N)[C@H](O)[C@H](C)O1 [DOXORUBICIN HYDROCHLORIDE]
- pIC50 [1]: 7.17
- pIC50 [2]: 6.52

Compound: C=C1Cc2ccc3[nH]c4c5c3c2[C@H]2[C@@H]1C[C@@H]2C(C)(C)O[C@H]5[C@@H]1CC[C@@]2(O)[C@@]35O[C@@H]3[C@@H](O)[C@@H](C(=C)C)O[C@H]5CC[C@]2(C)[C@@]41C [PENITREM B]
- pIC50 [1]: < 5.00
- pIC50 [2]: < 5.00

Compound: C=C1Cc2c(Cl)cc3[nH]c4c5c3c2[C@H]2[C@@H]1C[C@@H]2C(C)(C)O[C@H]5[C@@H]1CC[C@@]2(O)C3=C[C@@H](O)[C@@H](C(=C)C)O[C@H]3CC[C@]2(C)[C@@]41C [PENITREM C]
- pIC50 [1]: 5.33
- pIC50 [2]: 5.10

Compound: C=C1Cc2c(Cl)cc3[nH]c4c5c3c2[C@H]2[C@@H]1C[C@@H]2C(C)(C)O[C@H]5[C@@H]1CC[C@@]2(O)[C@@]35O[C@@H]3[C@@H](O)[C@@H](C(=C)C)O[C@H]5CC[C@]2(C)[C@@]41C [PENITREM F]
- pIC50 [1]: 5.48
- pIC50 [2]: 5.09

From ChEMBL document CHEMBL3865832, “Rhizovarins A-F, Indole-Diterpenes from the Mangrove-Derived Endophytic Fungus Mucor irregularis QEN-189” (J Nat Prod, 2016)
